The target in data set [1] is T1, human aryl hydrocarbon receptor (AhR) (Homo sapiens, UniProt P35869). Put plainly: Yeast bioassay. In kind it is cell-based. The following applies: for concentration at which the bioassay response showed signs of saturation: Figure 3. An outline of the steps:
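Engineered S. cerevisiae YCM3 (W303a-derived) carries chromosomal full-length human AhR/ARNT under the galactose promoter and a 5×XRE-LacZ plasmid. Kept in glucose medium, diluted to A600 0.04 in 2% galactose medium, exposed 18 h at 30 °C (1% DMSO vehicle). ONPG assay pH 7.0, ~5 min, 37 °C, Na2CO3 stop. A405 normalized to A600, % of 1 µM β-naphthoflavone. Two-parameter fit; n = 4, ≥3 experiments.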

For a further data set, the system named is AhR. The settings on record: cited from earlier work.
The test system of another data set is YCM3 yeast cells. Put plainly: Toxicity to the yeast cells. In kind it is cell-based, Saccharomyces cerevisiae. The following applies: for concentrations toxic to the yeast cells: 18 h, precluded data collection; for toxicity to the yeast cells: compared with 2-MP, 3-MP, 4-MP, tested up to 100 µM.
Data set [2] concerns the target T1, human aryl hydrocarbon receptor (AhR). The settings on record: cited from earlier work.

Structures are written as SMILES.

T1 sequence (P35869 11-848): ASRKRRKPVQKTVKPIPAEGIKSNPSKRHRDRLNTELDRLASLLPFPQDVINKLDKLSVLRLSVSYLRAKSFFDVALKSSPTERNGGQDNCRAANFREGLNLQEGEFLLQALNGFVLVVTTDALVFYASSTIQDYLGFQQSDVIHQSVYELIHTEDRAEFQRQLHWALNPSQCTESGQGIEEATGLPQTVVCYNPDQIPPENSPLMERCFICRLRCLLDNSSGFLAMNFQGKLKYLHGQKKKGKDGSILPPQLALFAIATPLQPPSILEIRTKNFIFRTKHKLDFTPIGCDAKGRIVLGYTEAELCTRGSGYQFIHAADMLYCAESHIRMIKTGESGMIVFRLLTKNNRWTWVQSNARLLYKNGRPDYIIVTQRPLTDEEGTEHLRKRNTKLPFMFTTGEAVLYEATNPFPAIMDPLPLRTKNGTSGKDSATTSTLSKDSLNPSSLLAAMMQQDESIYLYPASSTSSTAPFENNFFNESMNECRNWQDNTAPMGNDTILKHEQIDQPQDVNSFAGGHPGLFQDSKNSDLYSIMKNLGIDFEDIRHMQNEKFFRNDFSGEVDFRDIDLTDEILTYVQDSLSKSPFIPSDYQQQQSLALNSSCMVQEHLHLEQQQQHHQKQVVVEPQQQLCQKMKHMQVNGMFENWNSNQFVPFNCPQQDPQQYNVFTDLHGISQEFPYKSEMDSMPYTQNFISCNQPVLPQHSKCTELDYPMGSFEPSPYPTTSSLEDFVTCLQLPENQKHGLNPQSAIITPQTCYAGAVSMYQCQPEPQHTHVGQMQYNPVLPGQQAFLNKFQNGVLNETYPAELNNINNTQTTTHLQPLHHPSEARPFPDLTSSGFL
T1 sequence (P27540 whole entry partner): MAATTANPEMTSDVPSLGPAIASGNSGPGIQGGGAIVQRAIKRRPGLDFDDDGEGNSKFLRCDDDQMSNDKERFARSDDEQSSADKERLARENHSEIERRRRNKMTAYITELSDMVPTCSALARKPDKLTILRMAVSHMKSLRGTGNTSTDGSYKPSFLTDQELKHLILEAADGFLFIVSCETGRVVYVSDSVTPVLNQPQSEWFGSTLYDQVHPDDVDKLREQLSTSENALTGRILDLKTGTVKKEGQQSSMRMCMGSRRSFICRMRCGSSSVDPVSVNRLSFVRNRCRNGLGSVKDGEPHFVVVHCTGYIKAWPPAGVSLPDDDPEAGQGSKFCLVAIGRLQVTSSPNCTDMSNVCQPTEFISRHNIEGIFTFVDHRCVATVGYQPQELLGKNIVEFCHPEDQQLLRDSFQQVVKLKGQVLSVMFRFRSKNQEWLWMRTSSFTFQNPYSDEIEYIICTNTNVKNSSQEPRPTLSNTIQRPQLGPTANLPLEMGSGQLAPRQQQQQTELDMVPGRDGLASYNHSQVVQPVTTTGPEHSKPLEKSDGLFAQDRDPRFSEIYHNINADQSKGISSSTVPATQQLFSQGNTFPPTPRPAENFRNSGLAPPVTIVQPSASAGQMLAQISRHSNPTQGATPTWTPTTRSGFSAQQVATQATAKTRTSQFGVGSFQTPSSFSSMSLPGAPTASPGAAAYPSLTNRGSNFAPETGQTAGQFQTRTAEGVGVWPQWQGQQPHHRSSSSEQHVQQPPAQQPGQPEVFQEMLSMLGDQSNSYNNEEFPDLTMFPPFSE

Regarding `Cc1cccc2c1ccc1ccccc12` [1-MP, 1-methylphenanthrene], the “concentration at which the bioassay response showed signs of saturation” value (“concentration … of saturation” below) in data set [1] was 30 µM. For the same molecule, the “AhR activation in a rat liver system” value with AhR is “stronger than 9-MP”.

Regarding `Cc1ccc2c(ccc3ccccc32)c1` [2-MP, 2-methylphenanthrene], the “concentrations toxic to the yeast cells” value with YCM3 yeast cells was “above 50 µM”. For the same molecule, the “AhR activation in a rat liver system” value in the data set on AhR was “stronger than 9-MP”. Consider `Cc1ccc2ccc3ccc(C)cc3c2c1` [3,6-DMP, 3,6-dimethylphenanthrene], for which the “signal in the bioassay relative to that produced by phenanthrene and the monomethylated derivatives” value in data set [1] is recorded as “approximately 50%”. Regarding `Cc1ccc2ccc3ccccc3c2c1` [3-MP, 3-methylphenanthrene], in the data set with YCM3 yeast cells, the “concentrations toxic to the yeast cells” value is recorded as “above 50 µM”. Further, the “AhR activation in a rat liver system” value in the data set with AhR was “stronger than 9-MP”. For the molecule `Cc1cccc2ccc3ccccc3c12` [4-MP, 4-methylphenanthrene], the “concentrations toxic to the yeast cells” value in the data set on YCM3 yeast cells was “above 50 µM”. As to `Cc1cc2ccccc2c2ccccc12` [9-MP, 9-methylphenanthrene], in the data set on YCM3 yeast cells, the “toxicity to the yeast cells” value is given as “less toxic to the yeast cells”. Besides, the “concentration … of saturation” value in data set [1] stood at 100 µM.

With `c1ccc2c(c1)ccc1ccccc12` [Phenanthrene, phenanthrene, reference compound], in the data set with YCM3 yeast cells, the “toxicity to the yeast cells” value is recorded as “less toxic to the yeast cells”. Further, the “concentration … of saturation” value in data set [1] is listed as 100 µM. Turning to `c1ccc2c(c1)cc1ccc3cccc4ccc2c1c34` [benzo[a]pyrene], the “activity in this yeast bioassay” value in data set [2] was “very potent activator”. With `O=c1cc(-c2ccccc2)oc2ccc3ccccc3c12` [β-NF, β-naphthoflavone], the “AhR agonism” value in data set [2] (positive control) is reported as “strong agonist”.

Source of the values: PMC4278532 (Environmental Toxicology and Chemistry / Setac, 2014).
